The text below walks through data of ChEMBL document CHEMBL5154669, “G-Quadruplex DNA as a Target in Pathogenic Bacteria: Efficacy of an Extended Naphthalene Diimide Ligand and Its Mode of Action” (J Med Chem, 2022).

Structures are written as SMILES. ≈ marks a conversion by molar mass, not a printed value. Calls of active or inactive are those of the source. Where a SMILES comes first, the peptide text is derived from it. Bridges are numbered along the chain shown (N, C = ends). [ ]: non-standard residue; d: D form. The star is where a group is joined. X1 = CC[C@H](C)CCCCC(=O)*; Orn = NCCC[C@H](N)C(=O)O; Dab = NCC[C@H](N)C(=O)O

For assay [1], the system named is Escherichia coli. In words: Bacteriolytic activity against Escherichia coli LMG 8223 incubated for 2 hrs. It is filed as functional, organism-based. Summed up: (§1)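 Cultures grown 20 h were washed three times in HEPES with 5% glucose, adjusted to OD600 0.5 and exposed at 37 °C. OD600 was followed every 15 min for 2 h. Controls for E. coli were polymyxin B (2 μM) and erythromycin (32 μM). Controls for Gram-positive strains were gramicidin S (2 μM) and chloramphenicol (16 μM). Cells were then spotted on cMHB agar, 20 h, 37 °C, in triplicate.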

For assay [2], the system named is Bacillus cereus. The experiment in a line: Bacteriolytic activity against Bacillus cereus ATCC 10987 incubated for 2 hrs. It is filed as functional, organism-based. Summed up:
as §1

The test system of assay [3] is Enterococcus faecium. The experiment in a line: Bacteriolytic activity against Enterococcus faecium LMG 16003 incubated for 2 hrs. It is filed as functional, organism-based. Summed up: as §1
In assay [4] the test system is Staphylococcus aureus. The experiment in a line: Bacteriolytic activity against Staphylococcus aureus LMG 8224 incubated for 2 hrs. It is filed as functional, organism-based. Summed up: as §1
A further assay has as its system Enterobacter cloacae. The experiment in a line: Antibacterial activity against Enterobacter cloacae LMG 02783 assessed as inhibition of bacterial growth incubated for 20 hrs by CLSI based broth microdilution method. It is filed as functional. The method in brief: (§2)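 Broth microdilution in cation-adjusted Mueller-Hinton broth following CLSI guidelines. DMSO stocks were at 10 mM; compounds were twofold serially diluted over 128 to 2 μM. The inoculum was at 5 × 10⁵, prepared from colonies grown 20 h at 37 °C and adjusted to 0.5 McFarland. Plates ran 20 h at 37 °C with OD600 read-out. MIC was the lowest concentration inhibiting visible growth, in triplicate.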
(In general: Broth dilution looks for growth in wells or tubes with falling amounts of substance.)

A further assay relates to Acinetobacter baumannii. In words: Antibacterial activity against Acinetobacter baumannii LMG 01041 assessed as inhibition of bacterial growth incubated for 20 hrs by CLSI based broth microdilution method. It is filed as functional. The method in brief: as §2
Another assay has as its system Klebsiella aerogenes. In words: Antibacterial activity against Enterobacter aerogenes LMG 02094 assessed as inhibition of bacterial growth incubated for 20 hrs by CLSI based broth microdilution method. It is filed as functional. The method in brief: as §2
In assay [5] the test system is Escherichia coli. The experiment in a line: Antibacterial activity against Escherichia coli LMG 8223 assessed as inhibition of bacterial growth incubated for 20 hrs by CLSI based broth microdilution method. It is filed as functional. The method in brief: as §2
In the next assay the test system is Klebsiella pneumoniae. In words: Antibacterial activity against Klebsiella pneumoniae LMG 20218 assessed as inhibition of bacterial growth incubated for 20 hrs by CLSI based broth microdilution method. It is filed as functional. The method in brief:
as §2

Another assay relates to Pseudomonas aeruginosa. The experiment in a line: Antibacterial activity against Pseudomonas aeruginosa LMG 6395 assessed as inhibition of bacterial growth incubated for 20 hrs by CLSI based broth microdilution method. It is filed as functional. The method in brief: as §2
The next assay concerns Salmonella enterica. In words: Antibacterial activity against Salmonella enterica LMG 07233 assessed as inhibition of bacterial growth incubated for 20 hrs by CLSI based broth microdilution method. It is filed as functional. The method in brief:
as §2

The subject of assay [6] is Bacillus cereus. In words: Antibacterial activity against Bacillus cereus ATCC 10987 assessed as inhibition of bacterial growth incubated for 20 hrs by CLSI based broth microdilution method. It is filed as functional. Summed up:
as §2

Assay [7] has as its system Bacillus cereus. The experiment in a line: Antibacterial activity against Bacillus cereus ATCC 14579 assessed as inhibition of bacterial growth incubated for 20 hrs by CLSI based broth microdilution method. It is filed as functional. Summed up:
as §2

For assay [8], the system named is Enterococcus faecalis. The experiment in a line: Antibacterial activity against Enterococcus faecalis LMG 08222 assessed as inhibition of bacterial growth incubated for 20 hrs by CLSI based broth microdilution method. It is filed as functional. The method in brief:
as §2

Assay [9] has as its system Enterococcus faecalis. In words: Antibacterial activity against Enterococcus faecalis LMG 16216 assessed as inhibition of bacterial growth incubated for 20 hrs by CLSI based broth microdilution method. It is filed as functional. The method in brief: as §2
The test system of assay [10] is Enterococcus faecalis. In words: Antibacterial activity against Enterococcus faecalis V583 assessed as inhibition of bacterial growth incubated for 20 hrs by CLSI based broth microdilution method. It is filed as functional. Summed up:
as §2

Assay [11] has as its system Enterococcus faecium. In words: Antibacterial activity against Enterococcus faecium LMG 16003 assessed as inhibition of bacterial growth incubated for 20 hrs by CLSI based broth microdilution method. It is filed as functional. The method in brief:
as §2

Assay [12] relates to Staphylococcus aureus. In words: Antibacterial activity against Staphylococcus aureus LMG 8224 assessed as inhibition of bacterial growth incubated for 20 hrs by CLSI based broth microdilution method. It is filed as functional. The method in brief:
as §2

In assay [13] the test system is Staphylococcus aureus. The experiment in a line: Antibacterial activity against Staphylococcus aureus LMG 10147 assessed as inhibition of bacterial growth incubated for 20 hrs by CLSI based broth microdilution method. It is filed as functional. The method in brief: as §2
Assay [14] concerns Staphylococcus aureus. In words: Antibacterial activity against Staphylococcus aureus LMG 15975 assessed as inhibition of bacterial growth incubated for 20 hrs by CLSI based broth microdilution method. It is filed as functional. Summed up:
as §2

Assay [15] deals with Staphylococcus epidermidis. In words: Antibacterial activity against Staphylococcus epidermidis Tu3298 assessed as inhibition of bacterial growth incubated for 20 hrs by CLSI based broth microdilution method. It is filed as functional. Summed up: as §2
Assay [16] deals with DNA. The experiment in a line: Stabilization of Staphylococcus aureus in G Quadruplex DNA GGGGCTAATTGGGGCTGGTGG assessed as change in melting temperature at 10 uM incubated for 16 hrs by […]. It is filed as nucleic-acid assay. Summed up: (§3)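 Readout was CD melting, not FRET: 2.5 μM oligonucleotide in 10 mM lithium cacodylate pH 7.4 with KCl set per sequence (initial Tm 60-70 °C). Annealed 95 °C 5 min, cooled to room temperature over 4 h, then ligand 10 μM (4 equiv) equilibrated 16 h at 20 °C. Ellipticity at 260 nm tracked every 0.1 °C, 20-95 °C at 5 °C/min; Tm by van't Hoff two-state fit.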

The test system of assay [17] is DNA. The experiment in a line: Stabilization of Staphylococcus aureus in G-quadruplex DNA GGA AGG AGG GGT GAC AGG G assessed as change in melting temperature at 10 uM incubated for 16 hrs by […]. It is filed as nucleic-acid assay. Summed up: as §3
The test system of assay [18] is DNA. In words: Stabilization of Staphylococcus aureus in G-quadruplex DNA GGGTTTGGGGCGGCGGTTGG assessed as change in melting temperature at 10 uM incubated for 16 hrs by FRET method. It is filed as nucleic-acid assay.
The subject of assay [19] is DNA. In words: Stabilization of Escherichia coli in G-quadruplex DNA GGT GGG GAG GGG TAA GGG G assessed as change in melting temperature at 10 uM incubated for 16 hrs by FRET method. It is filed as nucleic-acid assay. As to conditions: in the assay text read “by CD melting method” for “by FRET method”. The method in brief:
as §3

The test system of assay [20] is DNA. In words: Stabilization of Escherichia coli in G-quadruplex DNA GGG GGA GGA GGA CGG GGG assessed as change in melting temperature at 10 uM incubated for 16 hrs by FRET method. It is filed as nucleic-acid assay. As to conditions: in the assay text read “by CD melting method” for “by FRET method”. Summed up:
as §3

Assay [21] relates to DNA. The experiment in a line: Stabilization of Staphylococcus aureus in G Quadruplex DNA GGGGCTAATTGGGGCTGGTGG assessed as melting at 10 uM incubated for 16 hrs temperature by […]. It is filed as nucleic-acid assay. The method in brief: as §3
The test system of assay [22] is DNA. The experiment in a line: Stabilization of Staphylococcus aureus in G-quadruplex DNA GGA AGG AGG GGT GAC AGG G assessed as melting temperature at 10 uM incubated for 16 hrs […]. It is filed as nucleic-acid assay. Summed up:
as §3

In assay [23] the test system is DNA. In words: Stabilization of Staphylococcus aureus in G-quadruplex DNA GGGTTTGGGGCGGCGGTTGG assessed as melting temperature at 10 uM incubated for 16 hrs by […]. It is filed as nucleic-acid assay. Summed up: as §3
In assay [24] the test system is DNA. The experiment in a line: Stabilization of Escherichia coli in G-quadruplex DNA GGT GGG GAG GGG TAA GGG G assessed as melting temperature at 10 uM incubated for 16 hrs by […]. It is filed as nucleic-acid assay. The method in brief: as §3
Assay [25] relates to DNA. In words: Stabilization of Escherichia coli in G-quadruplex DNA GGG GGA GGA GGA CGG GGG assessed as melting temperature at 10 uM incubated for 16 hrs by […]. It is filed as nucleic-acid assay. The method in brief:
as §3

Assay [26] deals with DNA. The experiment in a line: Stabilization of Escherichia coli in G-quadruplex DNA GGG GCG GGG TGG GTT GG assessed as melting temperature at 10 uM incubated for 16 hrs by FRET method. It is filed as nucleic-acid assay.
Assay [27] concerns Enterococcus faecium. In words: Antibacterial activity against Enterococcus faecium LMG 11423 assessed as inhibition of bacterial growth incubated for 20 hrs by CLSI based broth microdilution method. As to conditions: LMG 11423, 20 h.
Assay [28] relates to DNA. In words: Stabilization of Escherichia coli in G-quadruplex DNA GGG GCG GGG TGG GTT GG assessed as change in melting temperature at 10 uM incubated for 16 hrs by CD melting method.

With `CC[C@H](C)CCCCC(=O)N[C@@H](CCN)C(=O)N[C@H](C(=O)N[C@@H](CCN)C(=O)N[C@H]1CCNC(=O)[C@H]([C@@H](C)O)NC(=O)[C@H](CCN)NC(=O)[C@H](CCN)NC(=O)[C@H](CC(C)C)NC(=O)[C@@H](Cc2ccccc2)NC(=O)[C@H](CCN)NC1=O)[C@@H](C)O` (X1-[Dab]T[Dab][Dab][Dab][dF]L[Dab][Dab]T; lactam 4-C), the outcome in the assay with Escherichia coli [1], in the assay on Bacillus cereus [2], in the assay with Enterococcus faecium [3] and in the assay on Staphylococcus aureus [4] was Active.
Turning to `CC(C)C[C@@H]1NC(=O)[C@H](CCCN)NC(=O)[C@H](C(C)C)NC(=O)[C@@H]2CCCN2C(=O)[C@@H](Cc2ccccc2)NC(=O)[C@H](CC(C)C)NC(=O)[C@H](CCCN)NC(=O)[C@H](C(C)C)NC(=O)[C@@H]2CCCN2C(=O)[C@@H](Cc2ccccc2)NC1=O` (cyclo(V[Orn]L[dF]PV[Orn]L[dF]P)), the outcome in the assay with Escherichia coli [1], in the assay on Bacillus cereus [2], in the assay on Enterococcus faecium [3] and with Staphylococcus aureus [4] was Active.
As to `CCCNc1cc2c3c(ccc4c3c1C(=O)N(CCCN(C)C)C4=O)C(=O)N(CCCN(C)C)C2=O`, the MIC in the assay on Enterobacter cloacae was more than 128 µM; with Acinetobacter baumannii, 64 µM (≈ 31.6 µg/mL); in the assay on Klebsiella aerogenes, 64 µM (≈ 31.6 µg/mL); in the assay on Escherichia coli [5], more than 128 µM; in the assay on Klebsiella pneumoniae, more than 128 µM; in the assay on Pseudomonas aeruginosa, more than 128 µM. Further, the MIC with Salmonella enterica is more than 128 µM; in the assay on Bacillus cereus [6] it was 64 µM (≈ 31.6 µg/mL); in the assay on Bacillus cereus [7], 64 µM (≈ 31.6 µg/mL); in the assay on Enterococcus faecalis [8] it was 64 µM (≈ 31.6 µg/mL); with Enterococcus faecalis [9] it was 32 µM (≈ 15.8 µg/mL); with Enterococcus faecalis [10], 32 µM (≈ 15.8 µg/mL). Moreover, the MIC in the assay with Enterococcus faecium [11] is 16 µM (≈ 7.9 µg/mL); in the assay on Staphylococcus aureus [12], 128 µM (≈ 63.2 µg/mL); with Staphylococcus aureus [13], 128 µM (≈ 63.2 µg/mL); with Staphylococcus aureus [14] it was 128 µM (≈ 63.2 µg/mL); in assay [15] it was 128 µM (≈ 63.2 µg/mL); with Enterococcus faecium [27], 16 µM (≈ 7.9 µg/mL). Besides, the ΔTm was 16.6 °C in the assay with DNA [16]; 12 °C with DNA [17]; 14.9 °C in the assay with DNA [18]; 12.2 °C in the assay on DNA [19]; 22.8 °C in the assay on DNA [20]; 14.3 °C in the assay on DNA [28]. In addition, the Tm in the assay with DNA [21] came to 77.6 °C; in the assay on DNA [22] it was 76.2 °C; with DNA [23] it was 74.3 °C; in the assay on DNA [24], 72.2 °C; with DNA [25], 92.8 °C; in the assay on DNA [26], 78 °C.

One may read the MIC as the smallest concentration in the dilution series that meets the test's criterion for growth inhibition. The term ΔTm denotes the shift of the melting midpoint relative to a reference.
